# Reference: ChEMBL document CHEMBL1165945, “Study of benzo[a]phenazine 7,12-dioxide as selective hypoxic cytotoxin-scaffold. Identification of aerobic-antitumoral activity through DNA fragmentation” (Bioorg Med Chem, 2010)
# Calls of active or inactive are those of the source. No cut-off for these calls is given here.
# Assays:
# Calf thymus DNA [1] = experiment: Binding affinity to calf thymus DNA assessed as ratio of final absorbance area to the absorbance at 100 uM after 24 hrs by UV spectrophotometer analysis relative to control; type: nucleic-acid assay; conditions: Bos taurus
# Summary of the method: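 Calf thymus DNA was stirred 24 h at 4 °C in 10 mM Tris–HCl pH 7.4, then diluted. Compound at 10^-4 M (≤5% solvent) was diluted in water to 2 × 10^-5 M. This was mixed 1:1 by volume with the DNA solution and rotated 24 h. UV spectra were taken at 20 °C. The ratio is the area of a 20 nm band centred on λmax at 24 h over that at 0 h (a24/a0).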
# [2] = Cytotoxicity against chinese hamster V79 cells assessed as survival fraction under hypoxic condition at 20 uM after 7 days by crystal violet staining relative to control; type: cell-based, Cricetulus griseus; conditions: read-out: Activity
# Summary of the method: (§1)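 V79 suspension cultures were set at 2 × 10^4 cells/mL in EMEM with 10% FBS and 10 mM HEPES, under aerobic or hypoxic gassing. Compound at 20 µM was added 30 min after gassing began, in duplicate flasks, with a DMSO negative control. After 2 h the cells were replated (10^2–10^3 cells) for 7 days at 37 °C. Colonies of >64 cells were counted after crystal violet staining. SF = PEtreated/PEcontrol × 100; values are means of two experiments.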
# [3] = Cytotoxicity against chinese hamster V79 cells assessed as survival fraction under normoxic condition at 20 uM after 7 days by crystal violet staining relative to control; type: cell-based, Cricetulus griseus; conditions: read-out: Activity; summary of the method: as §1
# Caco-2 = experiment: Cytotoxicity against human Caco-2 cells assessed as induction of DNA fragmentation under oxic condition at 10 uM after 24 hrs using ethidium bromide staining by agarose gel electrophoresis; type: functional, cell-based
# Summary of the method: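 Caco-2 cells were seeded at 2 × 10^6 cells/well in 100-mm plates and exposed for 24 h under oxic conditions. Chromosomal DNA was then isolated and run on a 1% agarose gel with ethidium bromide staining to visualise fragmentation. The assay was repeated on four separate occasions.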
# Calf thymus DNA [4] = experiment: Binding affinity to calf thymus DNA assessed as change in melting temperature by UV spectrophotometer analysis; type: nucleic-acid assay; conditions: Bos taurus
# Summary of the method: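 Calf thymus DNA in 10 mM Tris–HCl pH 7.4 was mixed with compound at a 1:1 DNA:BPDO ratio. Thermal denaturation was followed as the change in absorbance at 260 nm with temperature, in a 1-cm cell.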
SMILES,Ratio (Calf thymus DNA [1]),"viability at 168 h, 20 µM [2] [%]","viability at 168 h, 20 µM [3] [%]",other results
O=C1c2c(O)ccc(O)c2C(=O)c2c(NCCNCCO)ccc(NCCNCCO)c21,0,,,
[O-][n+]1c2ccccc2[n+]([O-])c2c3ccccc3ccc21,1,45,40,
COc1cc(NS(C)(=O)=O)ccc1Nc1c2ccccc2nc2ccccc12,0.3,,,
COc1ccc2c(c1)[n+]([O-])c1c3ccccc3ccc1[n+]2[O-],1,44,88,
CC[n+]1c(-c2ccccc2)c2cc(N)ccc2c2ccc(N)cc21,0.5,,,
[O-][n+]1c2ccccc2[n+]([O-])c2c3ccccc3c(O)cc21,0,93,100,
CCOc1ccc(-c2nc3cc(-c4nc5cc(N6CCN(C)CC6)ccc5[nH]4)ccc3[nH]2)cc1,0.57,,,
CN[C@@H]1C[C@H]2O[C@@](C)([C@@H]1OC)n1c3ccccc3c3c4c(c5c6ccccc6n2c5c31)C(=O)NC4,,,,Activity (Caco-2): Active
Nc1ccc2cc3ccc(N)cc3nc2c1,,,,ΔTm (Calf thymus DNA [4]): 12 °C
